Assay results published in ChEMBL document CHEMBL4725271, “Design and synthesis of pyrazolo[3,4-d]pyrimidinone derivatives: Discovery of selective phosphodiesterase-5 inhibitors” (Bioorg Med Chem Lett, 2020).

Experiments:
[1] = biological target: cGMP-specific 3',5'-cyclic phosphodiesterase (Homo sapiens, UniProt O76074); assay: Inhibition of PDE5 (unknown origin)
Corpus cavernosum [2] = assay: Induction of smooth muscle relaxation in male albino rat corpus-cavernosum assessed as reduction in phenylephrine-induced contraction; type: functional, tissue-based
Corpus cavernosum [3] = assay: Induction of smooth muscle relaxation in male albino rat corpus-cavernosum assessed as reduction in phenylephrine-induced contraction relative to sildenafil; type: functional
Outline: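 Isolated penile corpus cavernosum strips from adult male albino rats anaesthetized with sodium pentobarbital (50mg/kg, i.v.), held in Krebs-Henseleit solution at 37°C aerated with carbogen under 1g initial tension. Equilibrated ~90 min with solution renewed every 15 min. Cumulative concentration-response curves in phenylephrine-contracted tissue, recorded isometrically.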

Row | Compound | IC50 [1] | EC50 (Corpus cavernosum [2]) | Emax (Corpus cavernosum [3])
1 | COc1ccc(CNc2nc(N3CCC[C@H]3CO)ncc2C(=O)NC[C@@H]2CN(C)CCO2)cc1Cl | 0.0061 µM | – | –
2 | COc1ccc(CN=c2[nH]c(N3CCC[C@H]3CO)ncc2C(=O)NCc2ncccn2)cc1Cl (stereo in doubt; T5) | 0.025 µM | – | –
3 | COc1ccc(CN=c2[nH]c(N3CCC[C@H]3CO)ncc2C(=O)NCc2ncccn2)cc1Cl (stereo in doubt; T6) | 0.0052 µM | – | –
4 | COc1ccc(CNc2nc(N3CCC(O)CC3)ncc2C(=O)NCc2ccccn2)cc1Cl | 0.059 µM | – | –
5 | COc1ccc(CNc2nc(N3CCC[C@H]3CO)ncc2C(=O)N[C@H]2CC[C@H](O)CC2)cc1Cl | 0.0018 µM | – | –
6 | COc1ccc(CNc2nc(OCc3ccccn3)ncc2C(=O)NCCCCO)cc1Cl | 0.012 µM | – | –
7 | COc1ccc(CNc2nc(N3CCO[C@H](CO)C3)ncc2C(=O)NCc2ccccn2)cc1Cl | 0.032 µM | – | –
8 | COc1ccc(CNc2nc(N3CCCC[C@H]3CO)ncc2C(=O)NCc2ccccn2)cc1Cl | 0.054 µM | – | –
9 | COc1ccc(CNc2nc(OCc3ccccn3)ncc2C(=O)Nc2ncccn2)cc1Cl | 0.012 µM | – | –
10 | COc1ccc(CNc2nc(OCc3ccccn3)ncc2C(=O)NCCN2CCOCC2)cc1Cl | 0.0056 µM | – | –
11 | COc1ccc(CNc2nc(OCc3ccccn3)ncc2C(=O)N[C@H]2CC[C@@H](O)CC2)cc1Cl | 0.0035 µM | – | –
12 | COc1ccc(CNc2nc(OCc3ccccn3)ncc2C(=O)OCc2ccccn2)cc1Cl | 0.0021 µM | – | –
13 | COC(=O)c1ccccc1OCc1nc2c(cnn2-c2ccccc2)c(=O)[nH]1 | – | 0.1 µM | 130%
14 | COc1ccc(CNc2nc(N3CCCC[C@H]3CO)ncc2C(=O)NCc2ncccn2)cc1Cl | 0.063 µM | – | –
15 | Nc1ccccc1NCc1nc2c(cnn2-c2ccc(Br)cc2)c(=O)[nH]1 | – | 0.707 µM | 148%
16 | COc1ccc(CNc2nc(N3CCC[C@H]3CO)ncc2C(=O)NCCCO)cc1Cl | 0.0066 µM | – | –
17 | COc1ccc(CNc2nc(N3CCC[C@@H]3CO)ncc2C(=O)NCc2ccccn2)cc1Cl | 0.0012 µM | – | –
18 | CC(C)Oc1ccccc1-c1nc2c(cnn2-c2ccc(Br)cc2)c(=O)[nH]1 | – | 0.28 µM | –

Row | Compound | IC50 [1] | EC50 (Corpus cavernosum [2]) | Emax (Corpus cavernosum [3])
19 | COc1ccc(CNc2nc(OCc3ccccn3)ncc2C(=O)NCCCO)cc1Cl | 0.013 µM | – | –
20 | O=c1[nH]c(CNc2ccccc2O)nc2c1cnn2-c1ccc(Br)cc1 | – | 5.05 µM | 133%
21 | COc1ccc(CNc2nc(N3Cc4ccccc4C[C@@H]3CO)ncc2C(=O)NCc2ccccn2)cc1Cl | 0.0065 µM | – | –
22 | COc1ccc(CNc2nc(OCc3ccccn3)ncc2C(=O)OCc2ncccn2)cc1Cl | 0.0042 µM | – | –
23 | O=c1[nH]c(-c2ccccc2O)nc2c1cnn2-c1ccccc1 | – | 0.5 µM | 93%
24 | Nc1ccccc1NCc1nc2c(cnn2-c2ccccc2)c(=O)[nH]1 | – | 6.8 µM | 113%
25 | CC(C)Oc1ccccc1-c1nc2c(cnn2-c2ccccc2)c(=O)[nH]1 | – | 0.5 µM | 130%
26 | CCCCOc1ccccc1-c1nc2c(cnn2-c2ccccc2)c(=O)[nH]1 | – | 0.63 µM | 170%
27 | CCCCOc1ccccc1-c1nc2c(cnn2-c2ccc(Br)cc2)c(=O)[nH]1 | – | 0.00489 µM | 160%
28 | COc1ccc(CN(C)c2nc(OCc3ccccn3)ncc2C(=O)NCc2ccccn2)cc1Cl | 0.085 µM | – | –
29 | O=c1[nH]c(-c2ccccc2O)nc2c1cnn2-c1ccc(Br)cc1 | – | 0.338 µM | 167%
30 | COc1ccc(CNc2nc(N(C)CCO)ncc2C(=O)NCc2ccccn2)cc1Cl | 0.032 µM | – | –
31 | CCCOc1ccccc1-c1nc2c(cnn2-c2ccccc2)c(=O)[nH]1 | – | 0.234 µM | 150%
32 | O=C(O)c1ccccc1OCc1nc2c(cnn2-c2ccccc2)c(=O)[nH]1 | – | 0.223 µM | –
33 | COc1ccc(CNc2nc(OCc3ccccn3)ncc2C(=O)NCc2ccccn2)cc1Cl | 0.0027 µM | – | –
34 | O=c1[nH]c(CNc2ccccc2O)nc2c1cnn2-c1ccccc1 | – | 0.25 µM | 125%
35 | COCCCNC(=O)c1cnc(OCc2ccccn2)nc1NCc1ccc(OC)c(Cl)c1 | 0.015 µM | – | –
36 | CCCOc1ccccc1-c1nc2c(cnn2-c2ccc(Br)cc2)c(=O)[nH]1 | – | 0.83 µM | 140%
